From ChEMBL document CHEMBL1124840 (J Med Chem, 1990)
Activity calls are given as the source filed them. The rule behind the calls is not given here. Positions of bridges follow the written chain, without caps; N, C: chain ends. Non-standard residues stand in square brackets, D forms with d. Residues, ends and D or L forms follow the SMILES beside them. Pen = CC(C)(S)[C@H](N)C(=O)O; hCys = N[C@@H](CCS)C(=O)O; Sar = CNCC(=O)O

Legend:
[1] = target: T1, Angiotensin II receptor (AT-1) type-1 (Rattus norvegicus, UniProt P29089+P25095); test: Concentration required to 50% inhibition in specific binding of [125- I]A-II to Angiotensin II receptor in rat uterine membrane; format: cell membranes
T1 sequence (P29089 whole entry): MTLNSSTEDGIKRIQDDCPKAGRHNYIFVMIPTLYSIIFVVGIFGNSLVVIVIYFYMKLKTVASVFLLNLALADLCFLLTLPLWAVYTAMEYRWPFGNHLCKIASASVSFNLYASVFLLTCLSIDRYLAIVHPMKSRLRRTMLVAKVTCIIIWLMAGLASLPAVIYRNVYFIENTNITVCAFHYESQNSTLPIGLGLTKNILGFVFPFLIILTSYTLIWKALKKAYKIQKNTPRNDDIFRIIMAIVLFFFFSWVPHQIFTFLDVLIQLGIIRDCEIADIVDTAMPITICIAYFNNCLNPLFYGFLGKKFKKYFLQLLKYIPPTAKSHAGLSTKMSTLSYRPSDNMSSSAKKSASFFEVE
T1 sequence (P25095 whole entry): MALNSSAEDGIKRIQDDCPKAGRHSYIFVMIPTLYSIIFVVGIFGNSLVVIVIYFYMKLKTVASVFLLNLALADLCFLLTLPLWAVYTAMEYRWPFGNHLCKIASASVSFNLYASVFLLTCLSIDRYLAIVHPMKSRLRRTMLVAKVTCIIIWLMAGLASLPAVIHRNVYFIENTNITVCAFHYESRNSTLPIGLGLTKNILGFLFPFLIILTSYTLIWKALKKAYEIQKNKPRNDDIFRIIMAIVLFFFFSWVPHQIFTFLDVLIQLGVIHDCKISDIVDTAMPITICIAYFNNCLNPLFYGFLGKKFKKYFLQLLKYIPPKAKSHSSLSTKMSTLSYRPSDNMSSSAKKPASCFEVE
Method in brief: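 Rat uterine membranes were homogenized in ice-cold Dulbecco's PBS with 5 mM EDTA, spun at 1500g then 100000g, and resuspended in 2 mM EGTA/50 mM Tris-HCl pH 7.5. Nonspecific binding was defined with 10 µM AII. IC50 came from nonlinear least-squares fits, triplicate means.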

Oryctolagus cuniculus [2] = species: Oryctolagus cuniculus; test: No contractile activity was observed up to 10 uM concentration in rabbit aortic rings relative to angiotensin II; NA = no activity; format: functional; details: Aorta
Method in brief: (§1)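 Aortic rings were taken from male New Zealand white rabbits (2–2.5 kg) and tested at analogue concentrations up to 10 µM. Potency is relative to the AII concentration/response curve run at the same time on a paired ring from the same aorta.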

Oryctolagus cuniculus [3] = species: Oryctolagus cuniculus; test: No contractile activity was observed up to 10 uM concentration in rabbit aortic rings; NA = no activity; format: functional; details: Aorta
Method in brief: (§2)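 Aortic rings were taken from male New Zealand white rabbits (2–2.5 kg) and tested at analogue concentrations up to 10 µM. pD2 was calculated from the analogue's concentration/response curve.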

Oryctolagus cuniculus [4] = species: Oryctolagus cuniculus; test: Contractile activity in rabbit aortic rings.; format: functional, Aorta; method in brief: as §2
Oryctolagus cuniculus [5] = species: Oryctolagus cuniculus; test: Contractile activity in rabbit aortic rings relative to angiotensin II.; format: functional, Aorta; method in brief: as §1
[6] = target: Type-1 angiotensin II receptor (Oryctolagus cuniculus) (UniProt P34976); test: pA2 value for Angiotensin II receptor
Sequence of Type-1 angiotensin II receptor (Oryctolagus cuniculus) (P34976 whole entry, looked up): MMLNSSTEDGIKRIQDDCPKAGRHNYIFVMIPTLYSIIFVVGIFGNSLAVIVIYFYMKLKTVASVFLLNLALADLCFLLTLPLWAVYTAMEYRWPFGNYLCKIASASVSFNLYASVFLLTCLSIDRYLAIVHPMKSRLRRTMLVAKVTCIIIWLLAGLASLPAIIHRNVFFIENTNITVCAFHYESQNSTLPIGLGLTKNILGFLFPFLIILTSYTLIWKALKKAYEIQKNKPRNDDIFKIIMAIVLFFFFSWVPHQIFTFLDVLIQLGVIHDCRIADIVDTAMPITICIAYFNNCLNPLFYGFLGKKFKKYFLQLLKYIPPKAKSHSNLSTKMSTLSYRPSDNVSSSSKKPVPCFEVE

Molecule | IC50 [1] [nM] | Kb [6] [nM] | Relative potency (Oryctolagus cuniculus [2]) | pD2 (Oryctolagus cuniculus [3]) | pD2 (Oryctolagus cuniculus [4]) | Relative potency (Oryctolagus cuniculus [5])
CC(=O)NCSC[C@H](NC(=O)[C@H](CCCN=C(N)N)NC(=O)[C@@H](N)CC(=O)O)C(=O)N[C@@H](Cc1ccc(O)cc1)C(=O)N[C@H](CSCNC(C)=O)C(=O)N[C@@H](Cc1c[nH]cn1)C(=O)N1CCC[C@H]1C(=O)N[C@@H](Cc1ccccc1)C(=O)O | 10000 |  | inactive | inactive |  | 
CC(=O)NCSC[C@H](NC(=O)[C@H](Cc1ccc(O)cc1)NC(=O)[C@@H](CSCNC(C)=O)NC(=O)[C@H](CCCN=C(N)N)NC(=O)[C@@H](N)CC(=O)O)C(=O)N[C@@H](Cc1c[nH]cn1)C(=O)N1CCC[C@H]1C(=O)N[C@@H](Cc1ccccc1)C(=O)O | > 10000 |  | inactive | inactive |  | 
NC(N)=NCCC[C@H](NC(=O)[C@@H](N)CC(=O)O)C(=O)N[C@@H]1CSSC[C@@H](C(=O)N[C@@H](Cc2c[nH]cn2)C(=O)N2CCC[C@H]2C(=O)N[C@@H](Cc2ccccc2)C(=O)O)NC(=O)[C@H](Cc2ccc(O)cc2)NC1=O |  |  | inactive | inactive |  | 
CC1(C)SSC[C@H](NC(=O)[C@H](CCCN=C(N)N)NC(=O)[C@@H](N)CC(=O)O)C(=O)N[C@@H](Cc2ccc(O)cc2)C(=O)N[C@@H]1C(=O)N[C@@H](Cc1c[nH]cn1)C(=O)N1CCC[C@H]1C(=O)N[C@@H](Cc1ccccc1)C(=O)O (H-DRCY[Pen]HPF-OH; disulfide 3-5) | 1.3 |  |  |  | 5.8 | 0.001
CC1(C)SSC[C@@H](C(=O)N[C@@H](Cc2c[nH]cn2)C(=O)N2CCC[C@H]2C(=O)N[C@@H](Cc2ccccc2)C(=O)O)NC(=O)[C@H](Cc2ccc(O)cc2)NC(=O)[C@H]1NC(=O)[C@H](CCCN=C(N)N)NC(=O)[C@@H](N)CC(=O)O (H-DR[Pen]YCHPF-OH; disulfide 3-5) | 58 |  |  |  | 5 | 0.0001
CC1(C)SSC(C)(C)[C@@H](C(=O)N[C@@H](Cc2c[nH]cn2)C(=O)N2CCC[C@H]2C(=O)N[C@@H](Cc2ccccc2)C(=O)O)NC(=O)[C@H](Cc2ccc(O)cc2)NC(=O)[C@H]1NC(=O)[C@H](CCCN=C(N)N)NC(=O)[C@@H](N)CC(=O)O (H-DR[Pen]Y[Pen]HPF-OH; disulfide 3-5) | 2.6 |  |  |  | 5 | 0.0001
NC(N)=NCCC[C@H](NC(=O)[C@@H](N)CC(=O)O)C(=O)N[C@H]1CCSSCC[C@@H](C(=O)N[C@@H](Cc2c[nH]cn2)C(=O)N2CCC[C@H]2C(=O)N[C@@H](Cc2ccccc2)C(=O)O)NC(=O)[C@H](Cc2ccc(O)cc2)NC1=O (H-DR[hCys]Y[hCys]HPF-OH; disulfide 3-5) | 2.1 |  |  |  | 8.48 | 0.49
CC[C@H](C)[C@H](NC(=O)[C@H](Cc1ccc(O)cc1)NC(=O)[C@@H](NC(=O)[C@H](CCCNC(=N)N)NC(=O)[C@@H](N)CC(=O)O)C(C)C)C(=O)N[C@@H](Cc1cnc[nH]1)C(=O)N1CCC[C@H]1C(=O)N[C@@H](Cc1ccccc1)C(=O)O [ANGIOTENSIN II] |  |  |  |  | 8.81 | 
H-DRCYIHPF-OH | 15 |  |  |  | 7.68 | 0.092

Continued, in another order:

IC50 [1] [nM] | Kb [6] [nM] | Molecule | Relative potency (Oryctolagus cuniculus [2]) | pD2 (Oryctolagus cuniculus [3]) | pD2 (Oryctolagus cuniculus [4]) | Relative potency (Oryctolagus cuniculus [5])
10000 |  | NC(N)=NCCC[C@H](NC(=O)[C@@H](N)CC(=O)O)C(=O)N[C@H]1CSSC[C@H](C(=O)N[C@@H](Cc2c[nH]cn2)C(=O)N2CCC[C@H]2C(=O)N[C@@H](Cc2ccccc2)C(=O)O)NC(=O)[C@H](Cc2ccc(O)cc2)NC1=O | inactive | inactive |  | 
43 |  | NC(N)=NCCC[C@H](NC(=O)[C@@H](N)CC(=O)O)C(=O)N[C@H]1CSSC[C@@H](C(=O)N[C@@H](Cc2c[nH]cn2)C(=O)N2CCC[C@H]2C(=O)N[C@@H](Cc2ccccc2)C(=O)O)NC(=O)[C@H](Cc2ccc(O)cc2)NC1=O |  |  | <5 | <0.0001
10000 |  | CC(=O)NCSC[C@H](NC(=O)[C@H](CCCN=C(N)N)NC(=O)[C@@H](N)CC(=O)O)C(=O)N[C@@H](Cc1ccc(O)cc1)C(=O)N[C@@H](CSCNC(C)=O)C(=O)N[C@@H](Cc1c[nH]cn1)C(=O)N1CCC[C@H]1C(=O)N[C@@H](Cc1ccccc1)C(=O)O |  |  | <5 | <0.0001
13 |  | NC(N)=NCCC[C@H](NC(=O)[C@@H](N)CC(=O)O)C(=O)N[C@H]1CSSCC[C@@H](C(=O)N[C@@H](Cc2c[nH]cn2)C(=O)N2CCC[C@H]2C(=O)N[C@@H](Cc2ccccc2)C(=O)O)NC(=O)[C@H](Cc2ccc(O)cc2)NC1=O (H-DRCY[hCys]HPF-OH; disulfide 3-5) |  |  | 6.98 | 0.012
10 |  | NC(N)=NCCC[C@H](NC(=O)[C@@H](N)CC(=O)O)C(=O)N[C@H]1CCSSC[C@@H](C(=O)N[C@@H](Cc2c[nH]cn2)C(=O)N2CCC[C@H]2C(=O)N[C@@H](Cc2ccccc2)C(=O)O)NC(=O)[C@H](Cc2ccc(O)cc2)NC1=O (H-DR[hCys]YCHPF-OH; disulfide 3-5) |  |  | 5.91 | 0.001
0.9 | 0.813 | CC[C@H](C)[C@H](NC(=O)[C@@H]1CCCN1C(=O)[C@H](Cc1c[nH]cn1)NC(=O)[C@@H]1CCSSCC[C@H](NC(=O)[C@H](CCCN=C(N)N)NC(=O)CNC)C(=O)N[C@@H](Cc2ccc(O)cc2)C(=O)N1)C(=O)O (H-[Sar]R[hCys]Y[hCys]HPI-OH; disulfide 3-5) | inactive | inactive |  | 
20 |  | H-DRVYCHPF-OH |  |  | 7.21 | 0.031
